Measurements published in ChEMBL document CHEMBL1212800, “Influence of alpha-1 glycoprotein acid concentrations and variants on atazanavir pharmacokinetics in HIV-infected patients included in the ANRS 107 trial” (Antimicrob Agents Chemother, 2010).

Key:
[1] = Apparent volume of distribution with respect to the bioavailability in human by covariate model; type: ADME, organism-based; conditions: in vivo, read-out: Vc/F
Summary of the method: (§1)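 HIV-infected patients (ANRS 107) on atazanavir plus ritonavir plus tenofovir plus optimized background. Week-6 predose plasma trough samples; 10-patient substudy also sampled at 1, 2, 3, 5, 8 and 24 h postdose. Plasma held at −20°C, assayed by LC-MS/MS (LOQ 1 ng/ml). Population analysis used a one-compartment model with first-order absorption and elimination, exponential interindividual variability and proportional residual error.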

[2] = Apparent oral clearance in human by one-compartment model; type: ADME, organism-based; conditions: in vivo; summary of the method: as §1
[3] = molecular target: Albumin (Homo sapiens, UniProt P02768); test: Binding affinity to human serum albumin; type: ADME; conditions: isolated protein
Summary of the method: (§2)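 In vitro binding: alpha-1 glycoprotein acid or serum albumin solutions in pH 7.4 phosphate-buffered saline with added atazanavir. Bound and unbound drug separated by ultrafiltration of 500-µl samples (30,000 Da cutoff membrane), 2 h at 30°C. Ultrafiltrate drug measured by HPLC-UV at 220 nm (C18 column, liquid-liquid extraction, internal standard). Unbound fraction taken as unbound/total concentration. Binding profiled as bound versus unbound concentration.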

[4] = AUC in patient with => 40 IU/liter ALAT level by one-compartment model; type: ADME, organism-based; conditions: human, in vivo; summary of the method: as §1
[5] = Half life in patient with elevated alpha-1- glycoprotein acid level by covariate model; type: ADME, organism-based; conditions: human, in vivo; summary of the method: as §1
[6] = Half life in patient with elevated alpha-1- glycoprotein acid level by one-compartment model; type: ADME, organism-based; conditions: human, in vivo; summary of the method: as §1
[7] = Apparent oral clearance in human by covariate model; type: ADME, organism-based; conditions: in vivo; summary of the method: as §1
[8] = species on record: Homo sapiens; test: Absorption rate constant in human by one-compartment model; type: ADME, organism-based; conditions: in vivo; summary of the method: as §1
[9] = AUC in patient with elevated alpha-1- glycoprotein acid level by one-compartment model; type: ADME, organism-based; conditions: human, in vivo; summary of the method: as §1
[10] = Half life in patient with => 40 IU/liter ALAT level by covariate model; type: ADME, organism-based; conditions: human, in vivo; summary of the method: as §1
[11] = Binding affinity to human alpha-1-glycoprotein acid; type: ADME; summary of the method: as §2
[12] = Apparent volume of distribution with respect to the bioavailability in human by one-comparment model; type: ADME, organism-based; conditions: in vivo, read-out: Vc/F; summary of the method: as §1
[13] = AUC in patient with elevated alpha-1- glycoprotein acid level by covariate model; type: ADME, organism-based; conditions: human, in vivo; summary of the method: as §1
[14] = Half life in patient with => 40 IU/liter ALAT level by one-compartment model; type: ADME, organism-based; conditions: human, in vivo; summary of the method: as §1
[15] = species on record: Homo sapiens; test: Absorption rate constant in human by covariate model; type: ADME, organism-based; conditions: in vivo; summary of the method: as §1
[16] = AUC in patient with => 40 IU/liter ALAT level by covariate model; type: ADME, organism-based; conditions: human, in vivo; summary of the method: as §1

Chain of Albumin (P02768 whole entry): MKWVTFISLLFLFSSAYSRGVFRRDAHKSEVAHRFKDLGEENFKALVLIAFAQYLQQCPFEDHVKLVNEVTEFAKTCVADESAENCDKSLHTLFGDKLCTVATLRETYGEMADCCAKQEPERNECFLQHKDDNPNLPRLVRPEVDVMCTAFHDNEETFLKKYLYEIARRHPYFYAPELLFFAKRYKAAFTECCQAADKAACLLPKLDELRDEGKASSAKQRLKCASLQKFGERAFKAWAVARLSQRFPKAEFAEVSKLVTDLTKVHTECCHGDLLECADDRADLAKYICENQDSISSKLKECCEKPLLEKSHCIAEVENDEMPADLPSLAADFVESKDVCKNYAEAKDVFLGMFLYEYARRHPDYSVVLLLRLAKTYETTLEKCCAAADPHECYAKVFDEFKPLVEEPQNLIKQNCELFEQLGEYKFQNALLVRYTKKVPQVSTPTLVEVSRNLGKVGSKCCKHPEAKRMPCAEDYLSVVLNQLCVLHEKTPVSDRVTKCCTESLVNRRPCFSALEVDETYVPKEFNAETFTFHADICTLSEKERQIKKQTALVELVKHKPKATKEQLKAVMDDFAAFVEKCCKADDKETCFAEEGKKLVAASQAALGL

Vd/F [1]: 79.7 L
CL/F [2]: 130 mL/min
Activity [3]: 21.3%
AUC [4]: 47400 ng·h/mL
half-life [5]: 9 h
half-life [6]: 9 h
CL/F [7]: 222 mL/min
ka [8]: 0.75 h⁻¹
AUC [9]: 49600 ng·h/mL
half-life [10]: 7.8 h
Activity [11]: 31.1%
Vd/F [12]: 78.2 L
AUC [13]: 49600 ng·h/mL
half-life [14]: 7.8 h
ka [15]: 0.73 h⁻¹
AUC [16]: 47400 ng·h/mL
SMILES: COC(=O)N[C@H](C(=O)N[C@@H](Cc1ccccc1)[C@@H](O)CN(Cc1ccc(-c2ccccn2)cc1)NC(=O)[C@@H](NC(=O)OC)C(C)(C)C)C(C)(C)C [ATAZANAVIR]
